Active and inactive are the calls of the source.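 The calls were made as follows, unless noted: active = viability at or under a set limit in both replicates, limit being median viability minus 3 SD (cut at about 48% in these data, passing the limit was not always enough); inconclusive = at or under the limit in just one replicate; inactive = at or above the limit in both replicates.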
Tests used:
[1] = molecular target: Pantothenate synthetase (Mycobacterium tuberculosis (strain ATCC 25618 / H37Rv)) (UniProt P9WIL5); assay: Recombinant Mtb pantothenate synthetase (PanC) inhibitors, coupled enzyme, confirmatory (AID 375; call rule not given here;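 also: 0% = full reaction with vehicle and 100% = no enzyme background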); conditions: coupled enzyme assay; at 10 µM, stronger effect = higher value
Sequence of Pantothenate synthetase (Mycobacterium tuberculosis (strain ATCC 25618 / H37Rv)) (P9WIL5 whole entry, looked up): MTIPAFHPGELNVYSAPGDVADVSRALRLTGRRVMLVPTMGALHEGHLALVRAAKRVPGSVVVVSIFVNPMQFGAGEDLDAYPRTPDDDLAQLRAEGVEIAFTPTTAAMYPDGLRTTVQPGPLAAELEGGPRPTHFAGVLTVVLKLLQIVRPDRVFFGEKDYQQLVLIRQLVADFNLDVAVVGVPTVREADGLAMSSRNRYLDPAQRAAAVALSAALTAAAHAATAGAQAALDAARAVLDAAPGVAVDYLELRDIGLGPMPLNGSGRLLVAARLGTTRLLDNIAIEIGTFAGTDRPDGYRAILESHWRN

[2] = reducers of endogenous Her2 protein level, primary screen, SKBR3 breast tumor cells, AlphaScreen, ATP viability (AID 461;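 active = Her2 level under about 52% in both replicate screens, with viability over 70% of control, limit read from the data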;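 as to Her2 level: lower value means less Her2 protein in the cells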;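 as to viability: percent of carrier control wells set as 100% viability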); conditions: 18-24 h, measured here: SKBR3 viability, ATP luminescence, at 10 µM
[3] = molecular target: Receptor tyrosine-protein kinase erbB-2 (Homo sapiens) (UniProt P04626); assay: as above; conditions: 18-24 h, at 10 µM, stronger effect = lower value
Sequence of Receptor tyrosine-protein kinase erbB-2 (Homo sapiens) (P04626 whole entry, looked up): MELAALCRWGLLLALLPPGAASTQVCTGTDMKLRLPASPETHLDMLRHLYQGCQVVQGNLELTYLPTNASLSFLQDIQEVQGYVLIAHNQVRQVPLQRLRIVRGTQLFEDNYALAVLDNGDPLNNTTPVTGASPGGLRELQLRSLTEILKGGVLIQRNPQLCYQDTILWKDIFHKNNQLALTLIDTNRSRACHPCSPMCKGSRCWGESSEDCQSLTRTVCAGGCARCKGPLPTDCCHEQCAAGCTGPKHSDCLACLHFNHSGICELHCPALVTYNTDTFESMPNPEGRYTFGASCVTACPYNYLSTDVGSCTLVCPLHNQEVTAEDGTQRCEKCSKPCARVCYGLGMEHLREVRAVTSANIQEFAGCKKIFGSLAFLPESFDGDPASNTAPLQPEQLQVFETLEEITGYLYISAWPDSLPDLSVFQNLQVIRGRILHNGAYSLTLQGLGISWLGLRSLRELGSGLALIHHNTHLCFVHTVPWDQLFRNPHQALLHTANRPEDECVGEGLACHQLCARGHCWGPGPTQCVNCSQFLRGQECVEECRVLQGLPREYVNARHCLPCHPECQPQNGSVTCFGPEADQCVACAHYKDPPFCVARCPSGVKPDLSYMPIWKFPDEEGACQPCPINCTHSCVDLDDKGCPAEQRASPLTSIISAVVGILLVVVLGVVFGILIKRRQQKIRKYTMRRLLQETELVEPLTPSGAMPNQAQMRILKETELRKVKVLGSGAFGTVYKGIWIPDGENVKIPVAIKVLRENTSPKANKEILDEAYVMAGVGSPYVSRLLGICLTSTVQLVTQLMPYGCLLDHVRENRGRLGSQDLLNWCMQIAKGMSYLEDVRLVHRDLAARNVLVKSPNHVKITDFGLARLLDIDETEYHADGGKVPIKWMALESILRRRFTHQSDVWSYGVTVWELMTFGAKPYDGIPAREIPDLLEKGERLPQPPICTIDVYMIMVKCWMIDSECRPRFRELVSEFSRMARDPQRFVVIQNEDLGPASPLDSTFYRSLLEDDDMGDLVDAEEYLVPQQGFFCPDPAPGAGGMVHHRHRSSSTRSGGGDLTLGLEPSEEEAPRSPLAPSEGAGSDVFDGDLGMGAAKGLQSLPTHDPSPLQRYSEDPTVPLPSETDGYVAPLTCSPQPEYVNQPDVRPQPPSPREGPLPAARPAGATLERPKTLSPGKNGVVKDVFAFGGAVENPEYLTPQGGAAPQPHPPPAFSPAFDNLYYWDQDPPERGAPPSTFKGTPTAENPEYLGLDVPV

[4] = SK-BR-3 cell growth inhibitors, pilot screen, 24 h, human (AID 572;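 active = viability at or below 10% of carrier control in both of two separate runs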;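 also: compound exposure lasted between 18 and 24 h rather than exactly 24 h; 100% = carrier-treated control wells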); conditions: SK-BR-3 viability, CellTiter-Glo luminescence, at 10 µM, stronger effect = lower value
[5] = HUVEC growth inhibition – cell-based, human, primary screen (AID 575;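 active = viability at or below 30% in both replicate assays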;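 also: 100% = median of untreated cell wells with 0.1% DMSO on each plate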); conditions: HUVEC proliferation, CellTiter-Glo luminescence, 72 h; at 10 µM; stronger effect = lower value
Outline: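 Timing: 72 h treatment at 37 °C; material: HUVEC primary cells; technique: CellTiter-Glo luminescence measuring cellular ATP; controls: vehicle and MePR control wells; measure: percent of median DMSO-control luminescence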

[6] = growth inhibitors of H69AR lung tumor, primary screen, human, duplicate replicates (AID 580); conditions: H69AR lung tumor cells viability, ATP luminescence, 72 h; at 10 µM; stronger effect = lower value;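 also: 100% = mean luminescence of untreated wells and 0% = no signal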
[7] = reversal of MRP1-mediated doxorubicin resistance, pilot screen, H69AR cells, doxorubicin co-treatment (AID 601;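 active = viability loss from added drug above about 55%, and viability with drug at most 40%, in both replicates, limit read from the data, passing the limit was not always enough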); conditions: CellTiter-Glo, 72 h, at 10 µM; for differential viability (reversal): stronger effect = higher value
[8] = 384-well plate pilot, post-Golgi transport modulator project, inhibition of yeast transport mutant growth (AID 636; in the data active = inhibition above about 31%); conditions: absorbance 615 nm, about 18 h, stronger effect = higher value
[9] = growth suppression of yeast trafficking mutant, preliminary HTS, modulators of trafficking downstream of Golgi apparatus project, 1536-format plate, OD 615 nm (AID 637; in the data active = inhibition above about 30%); conditions: yeast transport mutant growth, absorbance 615 nm, 18 h; stronger effect = higher value
[10] = H69AR cells + 2 uM doxorubicin, measured here: viability with 2 uM doxorubicin, stronger effect = lower value
[11] = H69AR cells, compound alone cytotoxicity

Compound	inhibition [1]	viability [2] [%]	Her2 level [3]	viability [4]	viability [5]	viability [6]	differential viability (reversal) ([7]; H69AR cells + 2 uM doxorubicin)	viability [7, 10] [%]	viability [7, 11] [%]	inhibition [8]	inhibition [9]
CCCCn1c(O)c(C(CC)=Nc2cccc(C(=O)O)c2)c(=O)[nH]c1=O	0% (inactive)	97.5	92% (inactive)	97.5% (inactive)	96.9% (inactive)	102% (inactive)	9.65% (inactive)	92.6	102	-2.67% (inactive)	-4.13% (inactive)
COc1ccccc1N1CCN(Cc2c(F)cccc2F)CC1	1% (inactive)	89	88.5% (inactive)	89% (inactive)	107% (inactive)	94.2% (inactive)	-2.56% (inactive)	96.8	94.2	-1.69% (inactive)	0.98% (inactive)
O=c1[nH]c(=O)n(Cc2ccco2)c(O)c1C=NCCCn1ccnc1	0% (inactive)	88.5	104% (inactive)	88.5% (inactive)	93.5% (inactive)	95.2% (inactive)	0.33% (inactive)	94.8	95.2	0.77% (inactive)	-3.33% (inactive)
CSc1ccc(CNC2CN3CCC2CC3)cc1 (stereo not given)	0% (inactive)	89.5	93.5% (inactive)	89.5% (inactive)	91.2% (inactive)	89.1% (inactive)	7.31% (inactive)	81.8	89.1	-3.47% (inactive)	-3.77% (inactive)
CCOc1ccc(-n2c(O)c(C=NCCN3CCNCC3)c(=O)[nH]c2=O)cc1	3% (inactive)	102	77.5% (inactive)	102% (inactive)	100% (inactive)	89% (inactive)	-4.71% (inactive)	93.8	89	-1.58% (inactive)	-3.71% (inactive)

— PubChem BioAssay
